Assay results taken from ChEMBL document CHEMBL1154427, “Impact of dual infections on chemotherapeutic efficacy in BALB/c mice infected with major genotypes of Trypanosoma cruzi” (2007).

Columns and labels:
Format in all cases: functional
Trypanosoma cruzi [1] = experiment: Antimicrobial activity against Trypanosoma cruzi infected in BALB/c mouse assessed as parasitemia remaining in fresh blood
Summary of the method: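 Tail-vein blood examined daily by light microscopy for living trypomastigotes up to day 60 after infection.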

Trypanosoma cruzi [2] = experiment: Antimicrobial activity against Trypanosoma cruzi infected in BALB/c mouse assessed as parasitemia remaining in hemoculture
Summary of the method: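 Orbital sinus blood taken 30 days after treatment was inoculated into 3 ml LIT medium and kept at 28°C. Tubes were checked for parasites at days 30, 60, 90 and 120 of culture.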

Trypanosoma cruzi [3] = experiment: Antimicrobial activity against Trypanosoma cruzi genotype 19 and genotype 39 dually infected in BALB/c mouse assessed as cure rate
Summary of the method: (§1)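 Mice counted cured when fresh blood examination, hemoculture, blood PCR, ELISA and FC-ALTA were all negative. Mice negative by parasitology and FC-ALTA but positive by ELISA were counted as dissociated and also cured. Observed cure rate per group = cured animals / total infected treated animals × 100. Each genotype combination was run in replicate batches.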

Trypanosoma cruzi [4] = experiment: Antimicrobial activity against Trypanosoma cruzi infected in BALB/c mouse assessed as parasitemia remaining by PCR method
Summary of the method: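 Orbital sinus blood taken 30 days after treatment into 6 M guanidine–0.2 M EDTA (pH 8.0), 1:2, and kept at room temperature. PCR used primers S35/S36 with 3.5 mM MgCl2: 5 min at 94°C, then 35 cycles of 95°C/65°C/72°C for 1 min each, then 10 min final extension. Products were resolved on 6% polyacrylamide with silver staining.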

Trypanosoma cruzi [5] = experiment: Antimicrobial activity against Trypanosoma cruzi infected in BALB/c mouse assessed as parasitemia remaining by ELISA
Summary of the method: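 Conventional ELISA on sera taken 2 and 3 months after treatment and stored at –20°C. Sera were tested at 1:80 in PBS against an alkaline-extract antigen of Y strain parasites grown to exponential phase in LIT medium. Bound antibody was detected with peroxidase anti-mouse IgG and read at 490 nm. Per-plate cutoff = mean of 10 negative sera + 2 SD.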

Trypanosoma cruzi [6] = experiment: Antimicrobial activity against Trypanosoma cruzi genotype 19 and genotype 32 dually infected in BALB/c mouse assessed as cure rate; summary of the method: as §1
Trypanosoma cruzi [7] = experiment: Antimicrobial activity against Trypanosoma cruzi infected in BALB/c mouse assessed as parasitemia remaining by FC-ALTA
Summary of the method: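 Flow cytometric detection of antibodies to live trypomastigotes, microplate format, on sera taken 3 months after treatment and diluted 1:1,500. IgG was detected with FITC-labelled goat anti-mouse IgG. Read-out was percentage of positive fluorescent parasites, relative to a conjugate-only control; >20% was scored positive. Positive and negative controls ran in each batch.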

Trypanosoma cruzi [8] = experiment: Antimicrobial activity against Trypanosoma cruzi 1 infected in BALB/c mouse assessed as cure rate; summary of the method: as §1
Trypanosoma cruzi [9] = experiment: Antimicrobial activity against Trypanosoma cruzi infected in BALB/c mouse assessed as cure rate; summary of the method: as §1
Trypanosoma cruzi [10] = experiment: Antimicrobial activity against Trypanosoma cruzi 2 infected in BALB/c mouse assessed as cure rate; summary of the method: as §1
Trypanosoma cruzi [11] = experiment: Antimicrobial activity against Trypanosoma cruzi and Trypanosoma cruzi 2 dually infected in BALB/c mouse assessed as cure rate; summary of the method: as §1
Trypanosoma cruzi [12] = experiment: Antimicrobial activity against Trypanosoma cruzi 1 and Trypanosoma cruzi 2 dually infected in BALB/c mouse assessed as cure rate; summary of the method: as §1
Trypanosoma cruzi [13] = experiment: Antimicrobial activity against Trypanosoma cruzi 1 and Trypanosoma cruzi dually infected in BALB/c mouse assessed as cure rate; summary of the method: as §1
Trypanosoma cruzi [14] = experiment: Antimicrobial activity against Trypanosoma cruzi 1 dually infected in BALB/c mouse assessed as cure rate; summary of the method: as §1
Trypanosoma cruzi [15] = experiment: Antimicrobial activity against Trypanosoma cruzi genotype 20 infected in BALB/c mouse assessed as cure rate; summary of the method: as §1
Trypanosoma cruzi [16] = experiment: Antimicrobial activity against Trypanosoma cruzi genotype 19 infected in BALB/c mouse assessed as cure rate; summary of the method: as §1
Trypanosoma cruzi [17] = experiment: Antimicrobial activity against Trypanosoma cruzi genotype 32 infected in BALB/c mouse assessed as cure rate; summary of the method: as §1
Trypanosoma cruzi [18] = experiment: Antimicrobial activity against Trypanosoma cruzi genotype 39 infected in BALB/c mouse assessed as cure rate; summary of the method: as §1
Trypanosoma cruzi [19] = experiment: Antimicrobial activity against Trypanosoma cruzi genotype 20 and genotype 19 dually infected in BALB/c mouse assessed as cure rate; summary of the method: as §1
Trypanosoma cruzi [20] = experiment: Antimicrobial activity against Trypanosoma cruzi genotype 39 and genotype 32 dually infected in BALB/c mouse assessed as cure rate; summary of the method: as §1
Trypanosoma cruzi [21] = experiment: Antimicrobial activity against Trypanosoma cruzi OPS21 cl11 and Trypanosoma cruzi MAS cl11 dually infected in BALB/c mouse assessed as cure rate; summary of the method: as §1
Trypanosoma cruzi [22] = experiment: Antimicrobial activity against Trypanosoma cruzi Bug2148 cl1 and Trypanosoma cruzi MAS cl11 dually infected in BALB/c mouse assessed as cure rate; summary of the method: as §1

## O=C(Cn1ccnc1[N+](=O)[O-])NCc1ccccc1 [BENZNIDAZOLE]
Trypanosoma cruzi [1]
  Activity: 19.8%
Trypanosoma cruzi [2]
  Activity: 79.3%
Trypanosoma cruzi [3]
  Activity: 25.9%
Trypanosoma cruzi [4]
  Activity: 93%
Trypanosoma cruzi [5]
  Activity: 96.4%
Trypanosoma cruzi [6]
  Activity: 22.7%
Trypanosoma cruzi [7]
  Activity: 99%
Trypanosoma cruzi [8]
  Activity: 35.4%
Trypanosoma cruzi [9]
  Activity: 54.4%
Trypanosoma cruzi [10]
  Activity: 70%
Trypanosoma cruzi [11]
  Activity: 59.1%
Trypanosoma cruzi [12]
  Activity: 17.4%
Trypanosoma cruzi [13]
  Activity: 24%
Trypanosoma cruzi [14]
  Activity: <33%
Trypanosoma cruzi [15]
  Activity: 0%
Trypanosoma cruzi [16]
  Activity: 70%
Trypanosoma cruzi [17]
  Activity: 70%
Trypanosoma cruzi [18]
  Activity: 50%
Trypanosoma cruzi [19]
  Activity: 0%
Trypanosoma cruzi [20]
  Activity: 59.1%
Trypanosoma cruzi [21]
  Activity: 14.3%
Trypanosoma cruzi [22]
  Activity: 83.3%
